Experimental data from ChEMBL document CHEMBL2434843, “Synthesis and evaluation of α-ketotriazoles and α,β-diketotriazoles as inhibitors of Mycobacterium tuberculosis” (Eur J Med Chem, 2013).
Values after ≈ are worked out from the molar mass of the structure shown.

Experiments:
[1] = system: Mycobacterium tuberculosis; test: Antitubercular activity against Mycobacterium tuberculosis H37Rv assessed as growth inhibition after 21 days by micro-broth dilution method; assay type: functional; conditions: 504 h
[2] = system: HCT-116; test: Cytotoxicity against human HCT116 cells after 4 days by WST-1 assay; assay type: functional, cell-based; conditions: HCT-116, 96 h
Summary of the method: (§1)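 Cells were cultured in DMEM with 10% fetal calf serum and seeded at 3000 per well. After 24 h they were treated with 100 nM to 50 μM compound, 8 replicates per concentration, for 4 days. Viability was read by WST-1 and reported as IC50.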

[3] = Cytotoxicity against human GM637 cells after 4 days by WST-1 assay; assay type: cell-based; conditions: GM637, 96 h; summary of the method: as §1
[4] = system: Mycobacterium tuberculosis; test: Antitubercular activity against Mycobacterium tuberculosis H37Rv assessed as growth inhibition; assay type: functional
Summary of the method: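 M. tuberculosis H37Rv grown at 37 °C in Middlebrook 7H9 with 0.05% Tween 80, or on 7H11 agar with OADC. Culture dilutions of about 10^5-10^6 cfu/ml were streaked onto 7H11 plates holding 0.25 µg/mL to 40 µg/mL drug. Plates were incubated at 37 °C for about 21 days, and MIC was read from visual growth.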

SMILES	MIC [1]	IC50 [2]	IC50 [3]	MIC [4]
O=C(C(=O)c1ccc(Cl)cc1Cl)c1cn(C2CCCCC2)nn1	43.7 µM (≈ 15.4 µg/mL)	–	–	–
COc1ccc(CCn2cc(C(=O)Cc3ccc(OC)cc3)nn2)cc1	> 91.1 µM	–	–	–
COc1ccc(C(=O)C(=O)c2cn(Cc3ccccc3)nn2)cc1	7.6 µM (≈ 2.44 µg/mL)	> 50 µM	> 50 µM	–
CCCCCCCCc1cn(CC(=O)OCC)nn1	–	–	–	1.9 µg/mL (≈ 7.11 µM)
O=C(C(=O)c1ccc(Cl)cc1Cl)c1cn(CCc2ccccc2)nn1	13.4 µM (≈ 5.01 µg/mL)	> 50 µM	> 50 µM	–
CCCCCCCCn1cc(C(=O)C(=O)c2ccc(Cl)cc2Cl)nn1	80.7 µM (≈ 30.9 µg/mL)	> 50 µM	> 50 µM	–
O=C(C(=O)c1ccc(Cl)cc1Cl)c1cn(Cc2ccc([N+](=O)[O-])cc2)nn1	79 µM (≈ 32 µg/mL)	> 50 µM	> 50 µM	–
O=C(Cc1ccc(Cl)cc1Cl)c1cn(CCc2ccccc2)nn1	> 88.8 µM	–	–	–
COc1cc(Cn2cc(C(=O)C(=O)c3ccccc3)nn2)cc(OC)c1	11.4 µM (≈ 4 µg/mL)	> 50 µM	> 50 µM	–
NNC(=O)c1ccncc1 [ISONIAZID]	0.4 µM (≈ 0.0549 µg/mL)	–	–	–
O=C(C(=O)c1cn(Cc2ccc([N+](=O)[O-])cc2)nn1)c1ccccc1	11.9 µM (≈ 4 µg/mL)	> 50 µM	> 50 µM	–
COc1ccc(CCn2cc(C(=O)C(=O)c3ccc(OC)cc3)nn2)cc1	> 87.6 µM	–	–	–
COc1ccc(CC(=O)c2cn(CCc3ccccc3)nn2)cc1	> 112 µM	–	–	–
O=C(C(=O)c1ccc(Cl)cc1Cl)c1cn(Cc2ccccc2)nn1	6.9 µM (≈ 2.49 µg/mL)	> 50 µM	> 50 µM	–
COc1ccccc1C(=O)C(=O)c1cn(Cc2ccccc2)nn1	12.4 µM (≈ 4 µg/mL)	> 50 µM	> 50 µM	–
CCCCCCCCn1cc(C(=O)C(=O)c2ccccc2)nn1	51 µM (≈ 16 µg/mL)	–	–	–
Cc1cc(C)cc(Cn2cc(C(=O)Cc3ccccc3)nn2)c1	–	> 50 µM	> 50 µM	–
O=C(Cc1ccccc1)c1cn(Cc2ccc([N+](=O)[O-])cc2)nn1	–	> 50 µM	> 50 µM	–
COc1cc(Cn2cc(C(=O)C(=O)c3ccc(Cl)cc3Cl)nn2)cc(OC)c1	9.51 µM (≈ 4 µg/mL)	> 50 µM	> 50 µM	–
COc1cc(Cn2cc(C(=O)C(=O)c3ccccc3OC)nn2)cc(OC)c1	21 µM (≈ 8.01 µg/mL)	> 50 µM	> 50 µM	–
O=C(C(=O)c1cn(Cc2ccccc2)nn1)c1ccccc1	172 µM (≈ 50 µg/mL)	> 50 µM	> 50 µM	–
O=C(C(=O)c1cn(Cc2ccccc2)nn1)c1ccc([N+](=O)[O-])cc1	95.1 µM (≈ 32 µg/mL)	> 50 µM	> 50 µM	–
O=C(Cc1ccc(Cl)cc1Cl)c1cn(Cc2ccccc2)nn1	–	> 50 µM	> 50 µM	–
CCCCCCCCn1cc(C(=O)Cc2ccccc2)nn1	–	> 50 µM	> 50 µM	–
COc1ccc(C(=O)C(=O)c2cn(CCc3ccccc3)nn2)cc1	> 95.4 µM	> 50 µM	> 50 µM	–
CCCCCCCCn1cc(C(=O)Cc2ccc(Cl)cc2Cl)nn1	20.9 µM (≈ 7.7 µg/mL)	–	–	–
O=C(Cc1ccccc1)c1cn(Cc2ccccc2)nn1	–	> 50 µM	> 50 µM	–
COc1cc(Cn2cc(C(=O)C(=O)c3ccc([N+](=O)[O-])cc3)nn2)cc(OC)c1	161 µM (≈ 64 µg/mL)	> 50 µM	> 50 µM	–
COC(=O)c1ccc(Cn2cc(C(=O)C(=O)c3ccc(Cl)cc3Cl)nn2)o1	39.2 µM (≈ 16 µg/mL)	–	–	–
Cc1cc(C)cc(Cn2cc(C(=O)C(=O)c3ccccc3)nn2)c1	50 µM (≈ 16 µg/mL)	> 50 µM	> 50 µM	–
